Experimental findings from publication PMC5242338 (Molecular imaging and biology : MIB : the official …, 2016) are described below.

One data set can be described thus: in vivo. The arrangement: species or system mice. Conditions: mouse, iv, 100 uCi/mouse, total radioactivity.
The next data set has as its system CHO-CXCR4 and CHO tumors. The format is in vivo, mice.
For the next data set, the system named is CHO-CXCR4 cells. Description: Cell uptake, internalization and efflux of tracer. The format is cell-based, Chinese hamster. In outline: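 CHO-CXCR4 cells (F-12K, 10 % FBS) seeded at 1×10^5/well and given 11.1 kBq (0.3 µCi) tracer at 37 °C for 5–120 min. Blocking used 10 µg/well (22 µM) unlabeled peptide for 2 h. Cells were washed twice with cold PBS, lysed in 0.1 M NaOH and γ-counted. For internalization, an extra 1 min wash in 50 mM glycine/0.1 M NaCl, pH 2.8, was added. For efflux, cells were loaded for 2 h, then given tracer-free medium. Values are % of added activity, mean of three experiments ± SD.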

Where a SMILES comes first, the peptide text is derived from it. Bridges are numbered along the chain shown (N, C = ends). [ ]: non-standard residue; d: D form. The star is where a group is joined. NOTA = O=C(O)CN1CCN(CC(=O)O)CCN(CC(=O)*)CC1; 2Nal = N[C@@H](Cc1ccc2ccccc2c1)C(=O)O; Cit = NC(=O)NCCC[C@H](N)C(=O)O

Usually tissue uptake stands for the share of the injected amount in each gram of the tissue. Turning to `N=C(N)NCCC[C@H](NC(=O)[C@@H]1CSSC[C@H](NC(=O)[C@H](Cc2ccc3ccccc3c2)NC(=O)[C@H](CCCNC(=N)N)NC(=O)[C@H](CCCNC(=N)N)NC(=O)CN2CCN(CC(=O)O)CCN(CC(=O)O)CC2)C(=O)N[C@@H](Cc2ccc(O)cc2)C(=O)N[C@@H](CCCNC(N)=O)C(=O)N[C@@H](CCCCN)C(=O)N[C@H](CCCCN)C(=O)N2CCC[C@H]2C(=O)N[C@@H](Cc2ccc(O)cc2)C(=O)N[C@@H](CCCNC(=N)N)C(=O)N[C@@H](CCCNC(N)=O)C(=O)N1)C(N)=O` [Al[^18F]NOTA-T140] ({NOTA}-RR[2Nal]CY[Cit]K[dK]PYR[Cit]CR-NH2; disulfide 4-13), the tissue uptake at 2 h in the data set “in vivo” (biodistribution: bone) was 2.95 ± 0.74 %ID/g; in “in vivo” (biodistribution: kidneys) it was 32.8 ± 2.62 %ID/g; in the data set “in vivo” (biodistribution: liver), 34.2 ± 4.98 %ID/g; in the data set “in vivo” (biodistribution: spleen), 6.37 ± 1.18 %ID/g. In addition, the “reduction in CHO-CXCR4 tumor uptake on blocking” value in the data set with CHO-CXCR4 and CHO tumors (co-injection of 100 µg unlabeled peptide, PET 1 h post-injection) is 50–60%. Moreover, the “change of tracer uptake in the bone on blocking” value in the data set with CHO-CXCR4 and CHO tumors (mouse, in vivo) is recorded as “significantly reduced”. In the data set with CHO-CXCR4 cells (2 h, 10 µg/well (22 µM) unlabeled peptide), the “cell uptake with blocking by unlabeled peptide” value turned out to be 5.11±0.35%. For the same compound, in the data set on CHO-CXCR4 cells (2 h, acid wash (glycine pH 2.8) removes surface-bound tracer), the “share of the uptake due to internalization” value is reported as roughly 50%. For the same compound, the “efflux from the cells” value with CHO-CXCR4 cells (after 2 h loading at 37 °C, medium replaced) was “slow”.
